# The source made the active and inactive calls. No cut-off for these calls is given here.
# Legend:
# D(2) dopamine receptor [1] = target: T1, D(2) dopamine receptor (Homo sapiens, UniProt P14416); settings: CHO
# D(2) dopamine receptor [2] = target: T1, D(2) dopamine receptor; settings: CHO; remark: listed apart in the source
# D(2) dopamine receptor [3] = target: T1, D(2) dopamine receptor; settings: CHO; remark: listed apart in the source
# D(2) dopamine receptor [4] = target: T1, D(2) dopamine receptor; experiment: Agonist activity at human D2L receptor expressed in FlpIn CHO cells assessed as induction of ERK1/2 phosphorylation by AlphaScreen assay relative to dopamine; assay type: cell-based
# In short: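 FlpIn CHO cells stably expressing human D2L receptor, seeded at 50 000 cells/well, serum-starved overnight. Ligands added at 37 °C for 5−10 min, time set per ligand from prior time-course runs. Lysed in SureFire buffer; phospho-ERK1/2 read by AlphaScreen. Curves fitted to three-parameter logistic; Emax as % of dopamine maximum. Three to four experiments in duplicate.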
# D(2) dopamine receptor [5] = target: T1, D(2) dopamine receptor; experiment: Displacement of [3H]spiperone from human D2L receptor expressed in FlpIn CHO cell membrane after 3 hrs by liquid scintillation counting analysis; assay type: cell membranes
# In short: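 Membranes from D2L FlpIn CHO cells, 3 μg, with 0.05 nM [3H]spiperone, 100 μM GppNHp and varied competitor in 20 mM HEPES, 100 mM NaCl, 6 mM MgCl2, 1 mM EGTA, 1 mM EDTA, pH 7.4, 3 h at 37 °C. Filtered on GF/B, washed in ice-cold saline, counted by liquid scintillation. Three experiments in duplicate.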
# [6] = Retention time of the compound by HPLC analysis; assay type: physicochemical
# In short: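 Reverse-phase C8 column, 0.1% TFA/water vs 0.1% TFA/80% MeOH; 100% A 10 min, 80% B over 2 min, back to 100% A over 10 min; 1 mL/min, detection at 214 nm.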
# D(2) dopamine receptor [7] = target: T1, D(2) dopamine receptor; experiment: Agonist activity at human D2L receptor expressed in FlpIn CHO cells assessed as induction of ERK1/2 phosphorylation by AlphaScreen assay; assay type: cell-based
# D(2) dopamine receptor [8] = target: T1, D(2) dopamine receptor; settings: CHO; remark: listed apart in the source
# D(2) dopamine receptor [9] = target: T1, D(2) dopamine receptor; experiment: Agonist activity at human D2L receptor expressed in FlpIn CHO cells assessed as inhibition of forskolin-stimulated cAMP production treated for 30 mins by AlphaScreen assay relative to dopamine; assay type: functional, cell-based
# In short: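 D2L-expressing FlpIn CHO cells grown overnight, then preincubated 45 min in HBSS stimulation buffer (1 mg/mL BSA, 0.5 mM IBMX, 5 mM HEPES, pH 7.4). Agonist and 300 nM forskolin added together for 30 min at 37 °C. Stopped with ice-cold ethanol, dried, lysed in detection buffer; cAMP measured by AlphaScreen. Operational-model fit gives log(τ/KA); n = 4.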
# D(2) dopamine receptor [10] = target: T1, D(2) dopamine receptor; experiment: Agonist activity at human D2L receptor expressed in FlpIn CHO cells assessed as induction of ERK1/2 phosphorylation at 10 uM by AlphaScreen assay; assay type: cell-based
# In short: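 Time-course ERK1/2 phosphorylation screen at 10 μM in FlpIn CHO cells stably expressing human D2L, seeded 50 000 cells/well, serum-starved overnight. Compounds applied at 37 °C over a time course to find peak stimulation time. Stimulation stopped by SureFire lysis, 5 min shaking at room temperature, lysate read by AlphaScreen.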
# D(2) dopamine receptor [11] = target: T1, D(2) dopamine receptor; experiment: Competitive antagonist activity at human D2L receptor expressed in FlpIn CHO cells assessed as inhibition of dopamine-induced ERK1/2 phosphorylation treated for 30 mins prior to dopamine stimulation for 5 mins by AlphaScreen assay; assay type: cell-based
# In short: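 Human D2L FlpIn CHO cells serum-starved overnight. Inhibitor at a range of dilutions for 30 min at 37 °C, then 10 nM dopamine for 5 min. Lysed; phospho-ERK1/2 detected by AlphaScreen. pIC50 taken from inhibition curves; three to four experiments in duplicate.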
# D(2) dopamine receptor [12] = target: T1, D(2) dopamine receptor; experiment: Partial agonist activity at human D2L receptor expressed in FlpIn CHO cells assessed as induction of ERK1/2 phosphorylation by AlphaScreen assay relative to dopamine; assay type: cell-based
# In short: (§1)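 Stable human D2L FlpIn CHO cells serum-starved overnight, then given concentration series of agonist at 37 °C for 5–10 min, the per-compound peak time from time-course runs. Lysed with SureFire buffer and pERK1/2 detected by AlphaScreen. Three-parameter logistic fit gives pEC50; Emax as % of maximal dopamine response. Three to four experiments in duplicate.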
# D(2) dopamine receptor [13] = target: T1, D(2) dopamine receptor; experiment: Partial agonist activity at human D2L receptor expressed in FlpIn CHO cells assessed as induction of ERK1/2 phosphorylation by AlphaScreen assay; assay type: cell-based
# In short: as §1
# D(2) dopamine receptor [14] = target: T1, D(2) dopamine receptor; settings: CHO, at 10 µM
# D(2) dopamine receptor [15] = target: T1, D(2) dopamine receptor; experiment: Antagonist activity at human D2L receptor expressed in FlpIn CHO cells assessed as inhibition of dopamine-induced ERK1/2 phosphorylation treated for 30 mins prior to dopamine stimulation for 5 mins by AlphaScreen assay; assay type: cell-based
# In short: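 D2L-FlpIn CHO cells serum-starved overnight. Compound serial dilutions preincubated 30 min at 37 °C, then 10 nM dopamine added for 5 min. Lysed in SureFire buffer, pERK1/2 read by AlphaScreen. pIC50 is the mean of three to four separate experiments run in duplicate.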
# D(2) dopamine receptor [16] = target: T1, D(2) dopamine receptor; experiment: Agonist activity at human D2L receptor expressed in FlpIn CHO cells assessed as inhibition of forskolin-stimulated cAMP production treated for 30 mins by AlphaScreen assay; assay type: functional, cell-based
# T1 sequence (P14416 whole entry): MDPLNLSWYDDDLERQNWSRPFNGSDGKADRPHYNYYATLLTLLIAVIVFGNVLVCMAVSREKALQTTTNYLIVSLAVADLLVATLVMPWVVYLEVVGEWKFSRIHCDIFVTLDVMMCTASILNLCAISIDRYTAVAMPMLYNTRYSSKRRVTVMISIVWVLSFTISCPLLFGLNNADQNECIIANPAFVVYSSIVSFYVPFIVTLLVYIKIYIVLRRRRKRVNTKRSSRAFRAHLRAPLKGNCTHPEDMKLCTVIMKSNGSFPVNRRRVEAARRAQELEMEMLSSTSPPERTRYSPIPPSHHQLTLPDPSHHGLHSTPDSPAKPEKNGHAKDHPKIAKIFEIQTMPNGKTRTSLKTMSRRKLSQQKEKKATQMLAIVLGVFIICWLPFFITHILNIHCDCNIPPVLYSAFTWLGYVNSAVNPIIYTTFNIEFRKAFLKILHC
smiles,measurement,setting,value
COc1nc2sc(C(=O)NCCCCCN3CCN(c4cccc(Cl)c4Cl)CC3)c(N)c2c(C)c1Cl,log(activity),D(2) dopamine receptor [1],0.28
same,pKA,D(2) dopamine receptor [2],7.1
same,Ka,D(2) dopamine receptor [3],58.9 nM
same,pKA,D(2) dopamine receptor [3],6.89
same,Emax,D(2) dopamine receptor [4],17%
same,Ki,D(2) dopamine receptor [5],15.5 nM
same,Retention_time,[6],11.66 min
same,EC50,D(2) dopamine receptor [7],87.6 nM
same,log(activity),D(2) dopamine receptor [8],-0.65
same,Emax,D(2) dopamine receptor [9],71%
CC(C)(C)OC(=O)NCCCCCN1CCC(O)(c2ccc(Cl)cc2)CC1,Ki,D(2) dopamine receptor [5],2050 nM
same,Activity,D(2) dopamine receptor [10],inactive
CC(C)(C)OC(=O)NCCCCCCN1CCC(O)(c2ccc(Cl)cc2)CC1,Ki,D(2) dopamine receptor [5],902 nM
same,Retention_time,[6],8.77 min
same,Activity,D(2) dopamine receptor [10],inactive
Cc1cc(C)c2c(N)c(C(=O)NCCN3CCC(O)(c4ccc(Cl)cc4)CC3)sc2n1,Ki,D(2) dopamine receptor [5],910 nM
same,Retention_time,[6],8.06 min
Cc1cc(C)c2c(N)c(C(=O)NCCCN3CCC(O)(c4ccc(Cl)cc4)CC3)sc2n1,Ki,D(2) dopamine receptor [5],1700 nM
COc1ccccc1N1CCN(CCNC(=O)c2sc3nc(OC)c(Cl)c(C)c3c2N)CC1,Kb,D(2) dopamine receptor [11],355 nM
same,pKb,D(2) dopamine receptor [11],6.45
same,Ki,D(2) dopamine receptor [5],48.3 nM
CC(C)(C)OC(=O)NCCCCCN1CCN(c2cccc(Cl)c2Cl)CC1,log(activity),D(2) dopamine receptor [1],0.43
same,pKA,D(2) dopamine receptor [2],7.14
same,pKA,D(2) dopamine receptor [3],7.73
same,Ki,D(2) dopamine receptor [5],42.6 nM
same,Retention_time,[6],10.43 min
same,log(activity),D(2) dopamine receptor [8],-0.51
COc1ccccc1N1CCN(CCCCCNC(=O)c2sc3nc(OC)c(Cl)c(C)c3c2N)CC1,log(activity),D(2) dopamine receptor [1],-0.26
same,pKA,D(2) dopamine receptor [2],8.86
same,pKA,D(2) dopamine receptor [3],7.47
same,Emax,D(2) dopamine receptor [12],17%
same,Ki,D(2) dopamine receptor [5],3.5 nM
same,Retention_time,[6],9.84 min
same,log(activity),D(2) dopamine receptor [8],-0.65
same,EC50,D(2) dopamine receptor [13],2.69 nM
COc1ccccc1N1CCN(CCCNC(=O)c2sc3nc(OC)c(Cl)c(C)c3c2N)CC1,Kb,D(2) dopamine receptor [11],741 nM
same,pKb,D(2) dopamine receptor [11],6.13
same,Ki,D(2) dopamine receptor [5],19.5 nM
COc1ccccc1N1CCN(CCCCNC(=O)c2sc3nc(OC)c(Cl)c(C)c3c2N)CC1,Kb,D(2) dopamine receptor [11],490 nM
same,pKb,D(2) dopamine receptor [11],6.31
same,Ki,D(2) dopamine receptor [5],6.3 nM
same,Retention_time,[6],9.3 min
Cc1cc(C)c2c(N)c(C(=O)NCCCCCN3CCC(O)(c4ccc(Cl)cc4)CC3)sc2n1,Ki,D(2) dopamine receptor [5],1980 nM
COc1ccccc1N1CCN(CCCCCCNC(=O)OC(C)(C)C)CC1,inhibition,D(2) dopamine receptor [14],Active
same,Ki,D(2) dopamine receptor [5],74.8 nM
same,IC50,D(2) dopamine receptor [15],3.98 nM
CC(C)(C)OC(=O)NCCN1CCC(O)(c2ccc(Cl)cc2)CC1,Ki,D(2) dopamine receptor [5],2750 nM
same,Retention_time,[6],7.68 min
same,Activity,D(2) dopamine receptor [10],inactive
CC(C)(C)OC(=O)NCCCCN1CCC(O)(c2ccc(Cl)cc2)CC1,Ki,D(2) dopamine receptor [5],2110 nM
same,Activity,D(2) dopamine receptor [10],inactive
COc1ccccc1N1CCN(CCCNC(=O)OC(C)(C)C)CC1,Emax,D(2) dopamine receptor [12],31%
same,Ki,D(2) dopamine receptor [5],16.1 nM
same,Retention_time,[6],7.74 min
same,EC50,D(2) dopamine receptor [13],0.39 nM
same,Activity,D(2) dopamine receptor [10],inactive
COc1ccccc1N1CCN(CCCCCCNC(=O)c2sc3nc(OC)c(Cl)c(C)c3c2N)CC1,Emax,D(2) dopamine receptor [12],14%
same,Ki,D(2) dopamine receptor [5],0.6 nM
same,EC50,D(2) dopamine receptor [13],5.49 nM
OC1(c2ccc(Cl)cc2)CCNCC1,Ki,D(2) dopamine receptor [5],9090 nM
Cc1cc(C)c2c(N)c(C(=O)NCCCCCN3CCN(c4cccc(Cl)c4Cl)CC3)sc2n1,log(activity),D(2) dopamine receptor [1],-0.06
same,pKA,D(2) dopamine receptor [2],7.9
same,pKA,D(2) dopamine receptor [3],9
same,Emax,D(2) dopamine receptor [4],13%
same,Ki,D(2) dopamine receptor [5],11.2 nM
same,Retention_time,[6],10.13 min
same,EC50,D(2) dopamine receptor [7],13.2 nM
same,log(activity),D(2) dopamine receptor [8],-0.78
same,Emax,D(2) dopamine receptor [9],50%
same,EC50,D(2) dopamine receptor [16],0.3 nM
Clc1cccc(N2CCNCC2)c1Cl,Ki,D(2) dopamine receptor [5],1160 nM
CC(C)(C)OC(=O)NCCCN1CCC(O)(c2ccc(Cl)cc2)CC1,Ki,D(2) dopamine receptor [5],1350 nM
same,Activity,D(2) dopamine receptor [10],inactive
COc1ccccc1N1CCNCC1,Kb,D(2) dopamine receptor [11],479 nM
same,pKb,D(2) dopamine receptor [11],6.32
same,inhibition,D(2) dopamine receptor [14],Active
same,Ki,D(2) dopamine receptor [5],4110 nM
same,IC50,D(2) dopamine receptor [15],> 1000 nM
same,pIC50,D(2) dopamine receptor [15]; cho,< 6
COc1ccccc1N1CCN(CCCCCNC(=O)c2sc3nc(C)cc(C)c3c2N)CC1,log(activity),D(2) dopamine receptor [1],-0.42
same,pKA,D(2) dopamine receptor [3],8.84
same,Ki,D(2) dopamine receptor [5],9.1 nM
same,Retention_time,[6],8.89 min
same,Emax,D(2) dopamine receptor [9],33%
Cc1cc(C)c2c(N)c(C(=O)NCCCCN3CCC(O)(c4ccc(Cl)cc4)CC3)sc2n1,Ki,D(2) dopamine receptor [5],2250 nM
COc1ccccc1N1CCN(CCCCCNC(=O)OC(C)(C)C)CC1,log(activity),D(2) dopamine receptor [1],0.19
same,pKA,D(2) dopamine receptor [2],8.77
same,pKA,D(2) dopamine receptor [3],7.06
same,Emax,D(2) dopamine receptor [12],19%
same,Ki,D(2) dopamine receptor [5],12.1 nM
same,Retention_time,[6],10.43 min
same,log(activity),D(2) dopamine receptor [8],-0.67
same,EC50,D(2) dopamine receptor [13],1.43 nM
same,Activity,D(2) dopamine receptor [10],inactive
NCCc1ccc(O)c(O)c1,pKA,D(2) dopamine receptor [2],7.98
same,log(activity),D(2) dopamine receptor [8],0.79
Cc1cc(C)c2c(N)c(C(=O)NCCCCCCN3CCC(O)(c4ccc(Cl)cc4)CC3)sc2n1,Ki,D(2) dopamine receptor [5],975 nM
same,Retention_time,[6],8.39 min
COc1ccccc1N1CCN(CCCCNC(=O)OC(C)(C)C)CC1,Emax,D(2) dopamine receptor [12],13%
same,Ki,D(2) dopamine receptor [5],18.9 nM
same,EC50,D(2) dopamine receptor [13],0.6 nM
same,Activity,D(2) dopamine receptor [10],inactive
